From ChEMBL document CHEMBL3286171 (Eur J Med Chem, 2014)
The source made the active and inactive calls. No cut-off for these calls is given here.

Assays:
[1] = Permeability in human Caco2 cells; details: Caco-2
[2] = Drug absorption in human intestine
[3] = target: T1, Amine oxidase [flavin-containing] B (Rattus norvegicus, UniProt P19643); assay: Inhibition of MAO-B in rat liver homogenate using [14C]-phenylethylamine as substrate preincubated for 30 mins followed by substrate addition measured after 4 mins by liquid scintillation counting analysis; type: tissue-based
T1 sequence (P19643 whole entry): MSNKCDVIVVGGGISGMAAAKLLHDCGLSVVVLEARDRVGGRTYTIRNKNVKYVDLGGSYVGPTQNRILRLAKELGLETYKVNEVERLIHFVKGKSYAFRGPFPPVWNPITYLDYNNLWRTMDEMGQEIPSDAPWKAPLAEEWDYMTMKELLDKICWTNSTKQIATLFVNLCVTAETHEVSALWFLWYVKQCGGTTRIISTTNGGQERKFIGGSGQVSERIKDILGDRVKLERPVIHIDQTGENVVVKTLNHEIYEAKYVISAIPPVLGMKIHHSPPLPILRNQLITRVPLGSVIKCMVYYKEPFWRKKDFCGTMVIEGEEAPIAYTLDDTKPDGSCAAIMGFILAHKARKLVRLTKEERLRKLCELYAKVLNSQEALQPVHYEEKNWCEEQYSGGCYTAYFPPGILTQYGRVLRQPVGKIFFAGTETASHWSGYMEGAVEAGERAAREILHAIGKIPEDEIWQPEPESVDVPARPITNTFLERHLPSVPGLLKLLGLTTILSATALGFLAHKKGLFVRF
Outline: (§1)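 MAO source was rat liver homogenate. Enzyme pre-incubated 30 min with a range of inhibitor concentrations in 50 mM phosphate buffer, pH 7.4. Substrates: MAO A, 100 μM [14C]-5-HT (0.5 mCi/mmol), reaction 20 min; MAO B, 20 μM [14C]-PEA (2.5 mCi/mmol), reaction 4 min. Final volume 225 μl.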

[4] = Protein binding in plasma (unknown origin)
Acetylcholinesterase = Acetylcholinesterase (Electrophorus electricus, UniProt O42275); assay: Inhibition of electric eel AChE using acetylthiocholine iodide as substrate preincubated for 20 mins followed by substrate addition measured after 5 mins by Ellman's method
[5] = Apparent permeability in MDCK cells; details: dog
Cholinesterase = Cholinesterase (Equus caballus, UniProt P81908); assay: Inhibition of equine serum BuChE using butyrylthiocholine iodide as substrate preincubated for 20 mins followed by substrate addition measured after 25 mins by Ellman's method
Outline: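 Ellman-type colorimetric assay in 0.1 M phosphate buffer pH 8.0 with 0.05 U/mL BuChE and 0.35 mM DTNB. Serial inhibitor dilutions pre-incubated with the mix for 20 min, then butyrylthiocholine iodide added (final 0.5 mM). […] At least three experiments in triplicate, mean ± SEM.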

[6] = Effective permeability across human intestinal membrane by Ussing chamber technique
[7] = target: T2, Amine oxidase [flavin-containing] A (Rattus norvegicus, UniProt P21396); assay: Inhibition of MAO-A in rat liver homogenate using [14C]-5HT as substrate preincubated for 30 mins followed by substrate addition measured after 20 mins by liquid scintillation counting analysis; type: tissue-based; outline: as §1
T2 sequence (P21396 whole entry): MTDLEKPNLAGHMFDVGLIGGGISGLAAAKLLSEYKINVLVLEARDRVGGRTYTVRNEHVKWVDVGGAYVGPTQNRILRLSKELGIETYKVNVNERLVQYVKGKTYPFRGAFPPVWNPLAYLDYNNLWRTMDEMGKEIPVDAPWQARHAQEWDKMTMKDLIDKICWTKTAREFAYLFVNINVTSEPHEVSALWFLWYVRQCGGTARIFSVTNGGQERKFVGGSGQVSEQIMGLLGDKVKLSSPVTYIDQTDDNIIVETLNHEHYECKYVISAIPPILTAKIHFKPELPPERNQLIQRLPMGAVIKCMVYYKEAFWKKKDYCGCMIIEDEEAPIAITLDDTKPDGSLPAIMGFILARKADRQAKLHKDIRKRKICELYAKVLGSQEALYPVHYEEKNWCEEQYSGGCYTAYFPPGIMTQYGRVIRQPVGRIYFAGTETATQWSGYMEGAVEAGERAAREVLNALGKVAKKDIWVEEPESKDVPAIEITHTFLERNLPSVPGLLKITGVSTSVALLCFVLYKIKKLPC

[8] = target: T2, Amine oxidase [flavin-containing] A; assay: Inhibition of MAO-A in rat liver homogenate; type: tissue-based
Outline: (§2)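 Rat liver homogenate as the MAO source. The enzyme is pre-incubated 30 min with several inhibitor concentrations in 50 mM phosphate buffer, pH 7.4. […] Mean ± SEM of at least three experiments in quadruplicate.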

[9] = target: T1, Amine oxidase [flavin-containing] B; assay: Inhibition of MAO-B in rat liver homogenate preincubated for 30 mins; type: tissue-based; outline: as §2
[10] = Hepatotoxicity in human HepG2 cells assessed as cell viability at 1 uM by MTT assay relative to control; type: toxicity, cell-based; details: read-out: Activity
[11] = Hepatotoxicity in human HepG2 cells assessed as cell viability at 3 uM by MTT assay relative to control; type: toxicity, cell-based; details: read-out: Activity
[12] = Hepatotoxicity in human HepG2 cells assessed as cell viability at 30 uM by MTT assay relative to control; type: toxicity, cell-based; details: read-out: Activity
[13] = target: T2, Amine oxidase [flavin-containing] A; assay: Irreversible inhibition of MAO-A in rat liver homogenate assessed as recovery of enzyme activity at 10 uM preincubated for 30 mins followed by centrifugation and washing with PBS buffer; type: tissue-based
Outline: (§3)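 Enzyme pre-incubated 30 min at 37 °C with inhibitor: 10 μM (MAO A) or 20 μM (MAO B). […] Three cycles of washing in 50 mM phosphate buffer pH 7.4 and centrifugation at 25,000 g, 10 min, 4 °C. Protein measured by Bradford; activity then assayed by the radiometric method. Six independent experiments in triplicate; Kruskal-Wallis analysis.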

[14] = target: T1, Amine oxidase [flavin-containing] B; assay: Irreversible inhibition of MAO-B in rat liver homogenate assessed as recovery of enzyme activity at 20 uM preincubated for 30 mins followed by centrifugation and washing with PBS buffer; type: tissue-based; outline: as §3
[15] = Hepatotoxicity in human HepG2 cells assessed as cell viability at 1000 uM by MTT assay relative to control; type: toxicity, cell-based; details: read-out: Activity
[16] = Metal chelating activity assessed as compound concentration required for ferric ion complex formation by UV-Vis spectrometric analysis; type: physicochemical
Outline: (§4)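 UV-Vis spectra (220-300 nm) recorded in distilled water at room temperature in 1 cm quartz cells. Ligand at 10 μM with increasing CuSO4, Fe2(SO4)3 or ZnSO4. Incubation times: Cu(II) 5 min, Zn(II) 1 h, Fe(III) overnight. Stoichiometry found by Job's method, plotting absorbance at 257 nm against ligand mole fraction.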

[17] = Metal chelating activity assessed as compound concentration required for zinc complex formation after 1 hr by UV-Vis spectrometric analysis; type: physicochemical; outline: as §4
[18] = Hepatotoxicity in human HepG2 cells assessed as cell viability at 300 uM by MTT assay relative to control; type: toxicity, cell-based; details: read-out: Activity
[19] = Hepatotoxicity in human HepG2 cells assessed as cell viability at 10 uM by MTT assay relative to control; type: toxicity, cell-based; details: read-out: Activity
[20] = target: T1, Amine oxidase [flavin-containing] B; assay: Inhibition of MAO-B in rat liver homogenate; type: tissue-based; outline: as §2
[21] = target: T2, Amine oxidase [flavin-containing] A; assay: Inhibition of MAO-A in rat liver homogenate preincubated for 30 mins; type: tissue-based; outline: as §2
[22] = target: Acetylcholinesterase (Electrophorus electricus) (UniProt O42275); assay: Mixed-type inhibition of electric eel AChE using acetylthiocholine iodide as substrate at 0.5 to 5 uM by Lineweaver-Burk plot analysis
[23] = Metal chelating activity assessed as compound concentration required for copper complex formation after 5 mins by UV-Vis spectrometric analysis; type: physicochemical; outline: as §4
Mus musculus [24] = assay: Cognitive enhancing effect in C57BL/6J mouse assessed as reversal of scopolamine-induced long-term memory deficit by measuring increase in latency time during probe session at 35 mg/kg, iv administered 90 mins prior to scopolamine-challenge measured after 24 hrs by passive avoidance test; type: functional, organism-based; set-up: dose 35 mg/kg
[25] = Hepatotoxicity in human HepG2 cells assessed as cell viability at 100 uM by MTT assay relative to control; type: toxicity, cell-based; details: read-out: Activity
Mus musculus [26] = assay: Cognitive enhancing effect in C57BL/6J mouse assessed as reversal of scopolamine-induced long-term memory deficit by measuring latency time during training session at 35 mg/kg, iv administered 90 mins prior to scopolamine-challenge measured after 24 hrs by passive avoidance test; type: functional, organism-based; set-up: dose 35 mg/kg
Mus musculus [27] = assay: Cognitive enhancing effect in C57BL/6J mouse assessed as reversal of scopolamine-induced long-term memory deficit by measuring increase in latency time during probe session at 1 mg/kg, iv administered 90 mins prior to scopolamine-challenge measured after 24 hrs by passive avoidance test; type: functional, organism-based; set-up: dose 1 mg/kg
Mus musculus [28] = assay: Cognitive enhancing effect in C57BL/6J mouse assessed as reversal of scopolamine-induced long-term memory deficit by measuring latency time during training session at 1 mg/kg, iv administered 90 mins prior to scopolamine-challenge measured after 24 hrs by passive avoidance test; type: functional, organism-based; set-up: dose 1 mg/kg

Chain of Acetylcholinesterase (O42275 whole entry): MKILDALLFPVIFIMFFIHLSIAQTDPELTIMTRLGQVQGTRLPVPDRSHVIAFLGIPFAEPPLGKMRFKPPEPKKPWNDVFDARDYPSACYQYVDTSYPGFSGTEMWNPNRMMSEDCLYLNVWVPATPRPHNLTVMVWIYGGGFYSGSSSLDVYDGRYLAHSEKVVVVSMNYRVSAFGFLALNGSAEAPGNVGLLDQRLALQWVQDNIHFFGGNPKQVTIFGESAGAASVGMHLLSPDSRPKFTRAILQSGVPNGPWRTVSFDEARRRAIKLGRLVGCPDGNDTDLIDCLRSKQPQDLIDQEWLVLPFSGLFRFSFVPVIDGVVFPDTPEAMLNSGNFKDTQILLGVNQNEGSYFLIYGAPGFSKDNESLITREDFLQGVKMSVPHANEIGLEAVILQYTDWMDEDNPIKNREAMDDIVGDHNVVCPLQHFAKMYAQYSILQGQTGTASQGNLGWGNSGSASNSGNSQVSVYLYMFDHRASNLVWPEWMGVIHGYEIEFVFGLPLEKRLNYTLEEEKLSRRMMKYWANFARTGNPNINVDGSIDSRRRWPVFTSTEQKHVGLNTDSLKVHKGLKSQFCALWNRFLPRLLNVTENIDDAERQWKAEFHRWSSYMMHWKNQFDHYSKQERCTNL
Chain of Cholinesterase (P81908 whole entry): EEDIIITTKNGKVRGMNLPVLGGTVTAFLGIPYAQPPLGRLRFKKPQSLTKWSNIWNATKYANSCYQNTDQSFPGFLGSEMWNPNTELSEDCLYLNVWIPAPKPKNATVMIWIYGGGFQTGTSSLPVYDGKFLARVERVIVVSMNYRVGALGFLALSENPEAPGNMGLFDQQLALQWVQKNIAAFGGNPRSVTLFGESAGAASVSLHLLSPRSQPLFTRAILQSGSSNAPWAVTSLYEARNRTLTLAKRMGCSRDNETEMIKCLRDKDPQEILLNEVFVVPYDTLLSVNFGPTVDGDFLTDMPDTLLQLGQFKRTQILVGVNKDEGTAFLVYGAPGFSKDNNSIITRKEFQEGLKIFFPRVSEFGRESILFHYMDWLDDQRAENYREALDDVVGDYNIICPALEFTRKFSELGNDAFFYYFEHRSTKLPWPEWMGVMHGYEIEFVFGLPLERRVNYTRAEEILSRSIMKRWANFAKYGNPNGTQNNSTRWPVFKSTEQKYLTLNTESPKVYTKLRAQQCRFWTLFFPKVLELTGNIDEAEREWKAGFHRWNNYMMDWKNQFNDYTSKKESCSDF
Chain of Acetylcholinesterase (Electrophorus electricus) (O42275 24-633 limits assumed): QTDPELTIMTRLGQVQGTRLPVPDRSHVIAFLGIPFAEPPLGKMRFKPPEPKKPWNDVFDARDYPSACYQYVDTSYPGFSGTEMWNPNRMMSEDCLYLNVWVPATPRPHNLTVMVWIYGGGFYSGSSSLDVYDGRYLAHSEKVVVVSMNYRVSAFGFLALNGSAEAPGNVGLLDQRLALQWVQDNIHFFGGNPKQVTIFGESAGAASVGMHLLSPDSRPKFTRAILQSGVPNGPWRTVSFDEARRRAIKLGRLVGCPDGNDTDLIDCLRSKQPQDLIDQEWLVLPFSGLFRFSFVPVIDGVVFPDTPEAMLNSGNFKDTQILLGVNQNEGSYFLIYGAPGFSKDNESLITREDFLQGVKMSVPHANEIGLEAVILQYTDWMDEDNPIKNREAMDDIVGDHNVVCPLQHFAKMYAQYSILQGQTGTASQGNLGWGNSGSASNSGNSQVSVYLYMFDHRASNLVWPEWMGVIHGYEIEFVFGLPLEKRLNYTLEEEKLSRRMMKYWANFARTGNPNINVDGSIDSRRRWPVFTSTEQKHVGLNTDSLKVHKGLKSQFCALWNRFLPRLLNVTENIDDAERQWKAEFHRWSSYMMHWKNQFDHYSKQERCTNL

SMILES | Papp [1] [×10⁻⁶ cm/s] | Fa [2] [%] | fraction unbound [4] | IC50 (Acetylcholinesterase) [µM] | Papp [5] [×10⁻⁶ cm/s] | Papp [6] [×10⁻⁶ cm/s] | also measured
C#CCN(Cc1ccc(O)c2ncccc12)C1CCN(Cc2ccccc2)CC1 | 4.57 | 96.8 | 0.273 | ≥ 100 | 35.1 | 447 | IC50 [3]: ≥ 100 µM; IC50 (Cholinesterase): ≥ 100 µM; IC50 [7]: ≥ 100 µM
C#CCN(Cc1ccc(O)c2ncccc12)CC1CCN(Cc2ccccc2)CC1 | 5.23 | 96.8 | 0.236 | – | 32.6 | 499 | –
C#CCN(CCC1CCN(Cc2ccccc2)CC1)Cc1ccc(O)c2ncccc12 | 5.44 | 96.9 | 0.229 | – | 31.3 | 559 | –
C#CCN(CCCC1CCN(Cc2ccccc2)CC1)Cc1ccc(O)c2ncccc12 | 5.41 | 96.9 | 0.226 | – | 30.2 | 624 | –
C#CCN(C)Cc1ccc(O)c2ncccc12 | 4.29 | 95.9 | 0.31 | ≥ 100 | 42.9 | 250 | IC50 [3]: 1.5 µM; IC50 [7]: 0.057 µM
C#CCN(Cc1ccc(O)c2ncccc12)C(C#N)C1CCN(Cc2ccccc2)CC1 (racemic) | 4.93 | 96.8 | 0.197 | – | 34.8 | 336 | –
C#CCN(Cc1ccc(O)c2ncccc12)C(C#N)CC1CCN(Cc2ccccc2)CC1 (racemic) | 5.2 | 96.9 | 0.216 | – | 32.2 | 375 | –
C#CCN(Cc1ccc(O)c2ncccc12)C(C#N)CCC1CCN(Cc2ccccc2)CC1 (racemic) | 5.44 | 97 | 0.2 | 1.8 | 30.6 | 418 | inhibition (INH) [8]: Dose-dependent effect; IC50 [9]: 8.3 µM; viability at 1 µM [10]: 98.4%; viability at 3 µM [11]: 94.8%; viability at 30 µM [12]: 92.4%; inhibition (INH) [13]: Active; inhibition (INH) [14]: Active; viability at 1000 µM [15]: 51.5%; Activity [16]: 0.5 mole fraction; Activity [17]: 0.65 mole fraction; IC50 (Cholinesterase): 1.6 µM; viability at 300 µM [18]: 71.4%; viability at 10 µM [19]: 94.4%; inhibition (INH) [20]: Dose-dependent effect; IC50 [21]: 3.8 µM; inhibition [22]: Active; Activity [23]: 0.65 mole fraction; Activity (Mus musculus [24]): Active; viability at 100 µM [25]: 85.6%; Activity (Mus musculus [26]): inactive
C#CCN(C)CCCOc1ccc(Cl)cc1Cl [CLORGILINE] | – | – | – | ≥ 500 | – | – | IC50 (Cholinesterase): ≥ 500 µM
COc1cc2c(cc1OC)C(=O)C(CC1CCN(Cc3ccccc3)CC1)C2 (configuration not stated) [DONEPEZIL] | – | 98 | 0.154 | – | – | – | viability at 1 µM [10]: 98.6%; viability at 3 µM [11]: 97%; Activity (Mus musculus [27]): Active; viability at 30 µM [12]: 83.5%; viability at 1000 µM [15]: 40.9%; Activity (Mus musculus [28]): inactive; viability at 300 µM [18]: 53.4%; viability at 10 µM [19]: 92.4%; viability at 100 µM [25]: 80%
C#CCN(C)[C@H](C)Cc1ccccc1 [SELEGILINE] | – | – | – | ≥ 500 | – | – | –
